Values belong to the molecule of their own block, whether it stands above or below them. Active and inactive are the calls of the source. The calls are words filed in the database; no cut-off is given here.
Legend:
Collagenase 3 [1] = target: T1, Collagenase 3 (Homo sapiens, UniProt P45452); assay: Inhibition of human full length recombinant MMP13 using triple-helical fTHP-15 as substrate at 40 uM after 4 hrs by FRET assay
Outline: (§1)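 Inhibitors tested at 40 μM in a FRET assay with the triple-helical peptide substrate fTHP-15 (exosite-engaging), read as percent inhibition of enzyme activity. Enzyme levels: MMP-1 4 nM; MMP-2, MMP-9 and MMP-14 10 nM each; MMP-8 2 nM; MMP-13 2.3 nM.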

[2] = target: Stromelysin-1 (Homo sapiens) (UniProt P08254); assay: Inhibition of MMP3 expressed in Escherichia coli assessed as residual activity using Knight SSP as substrate at 100 uM after 1.5 to 4 hrs by spectrofluorometric analysis relative to control
[3] = target: Matrix metalloproteinase-14 (Homo sapiens) (UniProt P50281); assay: Inhibition of MMP14 using triple-helical fTHP-15 as substrate at 40 uM after 4 hrs by FRET assay; outline: as §1
[4] = target: Disintegrin and metalloproteinase domain-containing protein 17 (Homo sapiens) (UniProt P78536); assay: Inhibition of TACE at 40 uM
[5] = target: T2, Interstitial collagenase (Homo sapiens) (UniProt P03956); assay: Inhibition of MMP1 expressed in Escherichia coli assessed as residual activity using Knight SSP as substrate at 100 uM after 1.5 to 4 hrs by spectrofluorometric analysis relative to control
T2 sequence (whole entry): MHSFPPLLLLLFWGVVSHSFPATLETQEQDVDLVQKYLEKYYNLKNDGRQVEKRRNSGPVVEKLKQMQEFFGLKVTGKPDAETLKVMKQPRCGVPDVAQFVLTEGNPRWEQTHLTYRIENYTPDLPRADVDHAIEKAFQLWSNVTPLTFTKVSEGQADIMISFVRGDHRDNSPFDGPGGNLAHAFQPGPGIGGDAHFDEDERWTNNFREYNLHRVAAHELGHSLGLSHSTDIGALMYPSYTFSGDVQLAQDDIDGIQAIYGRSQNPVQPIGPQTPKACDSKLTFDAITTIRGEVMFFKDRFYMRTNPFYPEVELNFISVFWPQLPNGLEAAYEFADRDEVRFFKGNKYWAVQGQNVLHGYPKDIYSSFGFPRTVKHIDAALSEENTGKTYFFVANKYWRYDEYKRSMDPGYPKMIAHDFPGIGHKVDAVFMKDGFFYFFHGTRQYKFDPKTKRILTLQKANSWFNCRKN

Neutrophil collagenase [6] = target: T3, Neutrophil collagenase (Homo sapiens, UniProt P22894); assay: Inhibition of MMP8 expressed in CHO-K1 cells using triple-helical fTHP-15 as substrate after 4 hrs by FRET assay; format: cell-based
Target sequence in this assay (P22894 whole entry): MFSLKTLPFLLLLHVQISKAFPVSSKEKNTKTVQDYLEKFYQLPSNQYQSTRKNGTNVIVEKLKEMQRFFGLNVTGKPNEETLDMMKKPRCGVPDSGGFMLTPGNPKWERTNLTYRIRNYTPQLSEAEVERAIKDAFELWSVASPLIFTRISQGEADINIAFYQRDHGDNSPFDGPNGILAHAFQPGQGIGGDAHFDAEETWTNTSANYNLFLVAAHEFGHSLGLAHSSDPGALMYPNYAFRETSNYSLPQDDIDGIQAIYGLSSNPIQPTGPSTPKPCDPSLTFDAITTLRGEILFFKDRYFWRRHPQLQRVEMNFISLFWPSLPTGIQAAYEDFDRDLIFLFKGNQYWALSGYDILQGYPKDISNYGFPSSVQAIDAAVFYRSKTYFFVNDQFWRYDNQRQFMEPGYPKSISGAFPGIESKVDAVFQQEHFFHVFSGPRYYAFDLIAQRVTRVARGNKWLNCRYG

[7] = target: T2, Interstitial collagenase (Homo sapiens); assay: Inhibition of MMP1 expressed in Escherichia coli using triple-helical fTHP-15 as substrate at 40 uM after 4 hrs by FRET assay; outline: as §1
[8] = target: T4, Matrix metalloproteinase-20 (Homo sapiens) (UniProt O60882); assay: Inhibition of MMP20 assessed as residual activity using Knight SSP as substrate at 100 uM after 1.5 to 4 hrs by spectrofluorometric analysis relative to control
T4 sequence (whole entry): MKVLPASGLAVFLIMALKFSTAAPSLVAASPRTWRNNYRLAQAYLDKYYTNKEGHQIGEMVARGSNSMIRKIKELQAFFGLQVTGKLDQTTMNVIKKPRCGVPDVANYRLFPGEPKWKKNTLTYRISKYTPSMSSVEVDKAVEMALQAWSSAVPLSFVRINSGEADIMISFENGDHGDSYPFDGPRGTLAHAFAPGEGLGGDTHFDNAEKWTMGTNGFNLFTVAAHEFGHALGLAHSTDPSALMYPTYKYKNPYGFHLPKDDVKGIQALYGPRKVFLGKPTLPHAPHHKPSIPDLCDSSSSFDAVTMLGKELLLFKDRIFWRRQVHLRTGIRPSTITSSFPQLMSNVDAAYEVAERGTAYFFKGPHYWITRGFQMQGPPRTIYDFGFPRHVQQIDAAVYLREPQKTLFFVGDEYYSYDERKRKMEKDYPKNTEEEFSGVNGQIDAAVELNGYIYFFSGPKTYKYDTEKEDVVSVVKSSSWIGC

[9] = target: Macrophage metalloelastase (Homo sapiens) (UniProt P39900); assay: Inhibition of MMP12 assessed as residual activity using Knight SSP as substrate at 100 uM after 1.5 to 4 hrs by spectrofluorometric analysis relative to control
Interstitial collagenase = target: T5, Interstitial collagenase (Homo sapiens, UniProt P03956); assay: Inhibition of MMP1 expressed in Escherichia coli using triple-helical fTHP-15 as substrate after 4 hrs by FRET assay
T5 sequence (P03956 whole entry): T2 sequence (whole entry)

Collagenase 3 [10] = target: T1, Collagenase 3; assay: Inhibition of human full length recombinant MMP13 assessed as residual activity using Knight SSP as substrate at 100 uM after 1.5 to 4 hrs by spectrofluorometric analysis relative to control
Neutrophil collagenase [11] = target: T3, Neutrophil collagenase; assay: Inhibition of MMP8 expressed in CHO-K1 cells assessed as residual activity using Knight SSP as substrate at 100 uM after 1.5 to 4 hrs by spectrofluorometric analysis relative to control; format: cell-based
Target sequence in this assay (P22894 101-467 limits assumed): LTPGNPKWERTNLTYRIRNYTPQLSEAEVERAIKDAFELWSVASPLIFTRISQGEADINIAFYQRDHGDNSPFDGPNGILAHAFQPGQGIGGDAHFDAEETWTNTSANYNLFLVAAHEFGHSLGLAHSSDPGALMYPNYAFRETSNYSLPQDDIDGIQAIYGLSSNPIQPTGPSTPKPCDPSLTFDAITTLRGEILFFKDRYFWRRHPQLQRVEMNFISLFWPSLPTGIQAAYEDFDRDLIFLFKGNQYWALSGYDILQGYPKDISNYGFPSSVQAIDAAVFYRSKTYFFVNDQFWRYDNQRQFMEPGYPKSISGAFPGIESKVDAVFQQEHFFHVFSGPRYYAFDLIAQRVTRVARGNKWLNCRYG

[12] = target: Matrix metalloproteinase-14 (Homo sapiens) (UniProt P50281); assay: Inhibition of MMP14 assessed as residual activity using Knight SSP as substrate at 100 uM after 1.5 to 4 hrs by spectrofluorometric analysis relative to control
[13] = target: Matrix metalloproteinase-9 (Homo sapiens) (UniProt P14780); assay: Inhibition of recombinant MMP9 using triple-helical fTHP-15 as substrate at 40 uM after 4 hrs by FRET assay; outline: as §1
[14] = target: 72 kDa type IV collagenase (Homo sapiens) (UniProt P08253); assay: Inhibition of human MMP2 using triple-helical fTHP-15 as substrate at 40 uM after 4 hrs by FRET assay; outline: as §1
Collagenase 3 [15] = target: T1, Collagenase 3; assay: Noncompetitive inhibition of human full length recombinant MMP13 using triple-helical fTHP-15 as substrate by Lineweaver-Burk plot analysis
Outline: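 Single-inhibitor kinetic assay of MMP-13 hydrolysis of the FRET triple-helical peptide fTHP-15, which engages protease exosites. Run to obtain the inhibition constant (Ki) and the inhibition modality, following previously described methods.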

Neutrophil collagenase [16] = target: T3, Neutrophil collagenase; assay: Inhibition of MMP8 expressed in CHO-K1 cells using triple-helical fTHP-15 as substrate at 40 uM after 4 hrs by FRET assay; outline: as §1
Target sequence in this assay (P22894 101-467 limits assumed): as above

[17] = target: 72 kDa type IV collagenase (Homo sapiens) (UniProt P08253); assay: Inhibition of human MMP2 assessed as residual activity using Knight SSP as substrate at 100 uM after 1.5 to 4 hrs by spectrofluorometric analysis relative to control

Chain of 72 kDa type IV collagenase (Homo sapiens) (P08253 110-660 limits assumed): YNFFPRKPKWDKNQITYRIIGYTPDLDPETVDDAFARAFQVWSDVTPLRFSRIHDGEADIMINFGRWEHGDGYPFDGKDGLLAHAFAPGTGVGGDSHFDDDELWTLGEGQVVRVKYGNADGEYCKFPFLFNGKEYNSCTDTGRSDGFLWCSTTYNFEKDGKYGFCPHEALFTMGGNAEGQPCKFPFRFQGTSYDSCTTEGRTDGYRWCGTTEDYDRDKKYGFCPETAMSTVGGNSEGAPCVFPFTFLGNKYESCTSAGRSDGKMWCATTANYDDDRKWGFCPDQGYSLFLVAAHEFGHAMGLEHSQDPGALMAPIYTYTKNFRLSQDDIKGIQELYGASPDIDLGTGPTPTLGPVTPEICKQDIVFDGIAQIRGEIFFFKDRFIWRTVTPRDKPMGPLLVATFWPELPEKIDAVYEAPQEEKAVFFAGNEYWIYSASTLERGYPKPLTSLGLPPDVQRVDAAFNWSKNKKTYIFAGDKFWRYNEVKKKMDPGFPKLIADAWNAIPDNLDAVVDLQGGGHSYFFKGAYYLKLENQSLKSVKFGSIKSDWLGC
Chain of Macrophage metalloelastase (Homo sapiens) (P39900 106-470 limits assumed): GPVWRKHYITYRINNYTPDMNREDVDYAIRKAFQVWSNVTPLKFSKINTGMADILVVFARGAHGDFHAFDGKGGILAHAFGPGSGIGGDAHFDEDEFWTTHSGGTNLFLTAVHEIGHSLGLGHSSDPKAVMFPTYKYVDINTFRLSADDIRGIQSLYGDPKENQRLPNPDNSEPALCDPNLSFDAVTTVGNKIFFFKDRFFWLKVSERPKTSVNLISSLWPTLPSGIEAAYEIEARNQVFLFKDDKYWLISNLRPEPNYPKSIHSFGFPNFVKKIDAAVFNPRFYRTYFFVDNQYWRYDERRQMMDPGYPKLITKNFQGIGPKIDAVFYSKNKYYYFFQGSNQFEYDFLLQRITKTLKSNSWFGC
Chain of Stromelysin-1 (Homo sapiens) (P08254 100-477 limits assumed): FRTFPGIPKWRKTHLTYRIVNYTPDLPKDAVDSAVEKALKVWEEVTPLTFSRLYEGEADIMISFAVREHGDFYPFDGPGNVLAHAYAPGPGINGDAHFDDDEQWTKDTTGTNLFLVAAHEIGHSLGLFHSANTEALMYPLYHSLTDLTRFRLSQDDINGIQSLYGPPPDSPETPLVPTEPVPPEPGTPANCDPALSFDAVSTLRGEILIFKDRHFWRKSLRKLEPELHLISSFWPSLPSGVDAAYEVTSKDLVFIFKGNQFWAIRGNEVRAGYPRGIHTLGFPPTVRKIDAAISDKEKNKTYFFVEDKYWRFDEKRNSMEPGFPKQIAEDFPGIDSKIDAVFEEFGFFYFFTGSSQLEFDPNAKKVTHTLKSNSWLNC
Chain of Disintegrin and metalloproteinase domain-containing protein 17 (Homo sapiens) (P78536 whole entry, the tested form may be a part): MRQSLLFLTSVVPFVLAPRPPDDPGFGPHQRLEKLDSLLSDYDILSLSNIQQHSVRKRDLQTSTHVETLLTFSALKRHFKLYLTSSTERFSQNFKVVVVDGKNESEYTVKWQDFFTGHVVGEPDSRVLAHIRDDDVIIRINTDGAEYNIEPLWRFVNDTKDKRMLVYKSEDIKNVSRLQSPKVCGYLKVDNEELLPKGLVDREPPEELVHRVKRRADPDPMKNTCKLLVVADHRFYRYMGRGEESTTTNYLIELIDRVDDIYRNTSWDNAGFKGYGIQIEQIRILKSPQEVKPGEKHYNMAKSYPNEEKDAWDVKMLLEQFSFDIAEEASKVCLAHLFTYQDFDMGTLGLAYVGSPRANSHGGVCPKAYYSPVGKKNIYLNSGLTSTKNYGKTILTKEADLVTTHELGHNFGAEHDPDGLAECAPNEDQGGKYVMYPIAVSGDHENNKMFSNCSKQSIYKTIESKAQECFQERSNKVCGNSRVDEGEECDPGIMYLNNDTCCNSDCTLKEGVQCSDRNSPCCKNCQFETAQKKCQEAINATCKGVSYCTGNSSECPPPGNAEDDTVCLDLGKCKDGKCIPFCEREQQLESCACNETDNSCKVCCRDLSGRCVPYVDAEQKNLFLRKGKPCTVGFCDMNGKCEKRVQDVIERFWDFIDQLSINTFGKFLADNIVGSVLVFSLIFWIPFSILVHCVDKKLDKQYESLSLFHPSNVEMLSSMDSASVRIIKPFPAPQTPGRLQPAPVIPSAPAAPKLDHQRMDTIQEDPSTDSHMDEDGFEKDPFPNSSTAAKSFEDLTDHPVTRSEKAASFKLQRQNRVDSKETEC
Chain of Matrix metalloproteinase-9 (Homo sapiens) (P14780 whole entry): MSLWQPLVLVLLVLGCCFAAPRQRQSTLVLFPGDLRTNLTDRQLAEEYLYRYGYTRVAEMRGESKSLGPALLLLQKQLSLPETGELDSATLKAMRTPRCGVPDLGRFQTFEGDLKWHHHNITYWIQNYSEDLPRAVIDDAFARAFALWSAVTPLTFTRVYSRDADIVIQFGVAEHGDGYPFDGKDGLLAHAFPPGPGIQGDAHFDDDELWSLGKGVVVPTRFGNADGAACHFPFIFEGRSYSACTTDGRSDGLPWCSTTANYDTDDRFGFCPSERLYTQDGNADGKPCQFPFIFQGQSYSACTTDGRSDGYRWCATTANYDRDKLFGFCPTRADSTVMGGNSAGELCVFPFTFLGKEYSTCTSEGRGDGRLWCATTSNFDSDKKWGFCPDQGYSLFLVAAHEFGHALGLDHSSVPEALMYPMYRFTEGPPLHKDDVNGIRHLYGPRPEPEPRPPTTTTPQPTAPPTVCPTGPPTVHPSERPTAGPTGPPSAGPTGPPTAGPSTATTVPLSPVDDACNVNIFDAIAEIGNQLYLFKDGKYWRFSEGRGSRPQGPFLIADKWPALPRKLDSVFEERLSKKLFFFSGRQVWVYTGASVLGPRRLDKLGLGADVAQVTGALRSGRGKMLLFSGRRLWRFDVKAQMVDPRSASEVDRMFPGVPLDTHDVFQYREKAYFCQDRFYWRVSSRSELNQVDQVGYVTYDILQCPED

Compound: Nc1cc(O)nc(SCc2ccc(Cl)cc2)n1
inhibition (Collagenase 3 [1]): 37%

Compound: Oc1nc(SCc2ccc(Cl)cc2)nc2c1CCC2
Activity [2]: 96%
inhibition [3]: 22%
inhibition [4]: inactive
Activity [5]: 92.7%
IC50 (Neutrophil collagenase [6]): > 40 µM
inhibition [7]: 0%
inhibition (Collagenase 3 [1]): 49.1%
Activity [8]: 105%
Activity [9]: 91.6%
IC50 (Interstitial collagenase): > 40 µM
Activity (Collagenase 3 [10]): 44%
Activity (Neutrophil collagenase [11]): 81.7%
Activity [12]: 107%
inhibition [13]: 10%
inhibition [14]: 25%
Ki (Collagenase 3 [15]): 3.8 µM
inhibition (Neutrophil collagenase [16]): 17%
Activity [17]: 83%

Compound: CCCc1cc(O)nc(SCc2ccc(Cl)cc2)n1
inhibition (Collagenase 3 [1]): inactive

Compound: CC(=O)Nc1c(O)nc(SCc2ccc(Cl)cc2)nc1O
inhibition (Collagenase 3 [1]): inactive

Compound: Cc1ccc(CSc2nc(O)c3c(n2)CCC3)cc1
Activity [2]: 100%
inhibition [3]: 20%
inhibition [4]: inactive
Activity [5]: 106%
inhibition [7]: 0%
inhibition (Collagenase 3 [1]): 67%
Activity [8]: 101%
Activity [9]: 77.3%
Activity (Collagenase 3 [10]): 38.6%
Activity (Neutrophil collagenase [11]): 106%
Activity [12]: 100%
inhibition [13]: 7%
inhibition [14]: 19%
inhibition (Neutrophil collagenase [16]): 0%
Activity [17]: 97.6%

Compound: Cc1ccccc1S(=O)(=O)Nc1cc(=O)[nH]c(SCc2ccc(Cl)cc2)n1
inhibition (Collagenase 3 [1]): 30.5%

Compound: CCCCSc1nc(O)c2c(n1)CCC2
inhibition (Collagenase 3 [1]): 17.1%

Compound: Cc1nc(SCc2ccc(Br)cc2)nc(O)c1C
inhibition (Collagenase 3 [1]): 55.8%
inhibition (Neutrophil collagenase [16]): 20%

Compound: Oc1nc(SCc2ccc(Cl)cc2)nc2ccccc12
inhibition (Collagenase 3 [1]): inactive

Compound: Oc1nc(SCc2ccc(Cl)cc2)nc2ccsc12
inhibition (Collagenase 3 [1]): 36.6%

Compound: O=S(=O)(Nc1cc(O)nc(SCc2ccc(Cl)cc2)n1)c1ccccc1
inhibition (Collagenase 3 [1]): 31.2%

Compound: Oc1[nH]c(SCc2ccc(Cl)cc2)nc2nncc1-2
inhibition (Collagenase 3 [1]): inactive

Compound: Cc1cccc(CSc2nc(O)c3c(n2)CCCC3)c1
inhibition (Collagenase 3 [1]): inactive

Compound: Cc1cc(=O)[nH]c(SCc2ccc(Cl)cc2)n1
inhibition (Collagenase 3 [1]): 32.9%

Compound: O=c1[nH]c(SCc2ccc(Cl)cc2)nc(O)c1Cc1ccccc1
inhibition (Collagenase 3 [1]): inactive

Second part, the molecule after the results:

inhibition (Collagenase 3 [1]): 16%
Compound: O=C(CSc1nc2c(c(=O)[nH]1)C(Cc1ccccc1)CC2)c1ccccc1 (stereo not given)

IC50 (Neutrophil collagenase [6]): > 40 µM
IC50 (Interstitial collagenase): > 40 µM
Ki (Collagenase 3 [15]): 0.824 µM
Compound: Cc1ccc(CSc2nc3c(c(=O)[nH]2)CCC3)cc1

inhibition (Collagenase 3 [1]): inactive
Compound: Cc1oc(-c2cccc(Cl)c2)cc1CSc1nc2c(c(=O)[nH]1)CCC2

inhibition (Collagenase 3 [1]): 34.4%
Compound: O=c1[nH]c(SCc2ccc(OC(F)(F)F)cc2)nc2c1CCC2

inhibition (Collagenase 3 [1]): 37.7%
Compound: O=c1[nH]c(SCc2ccc(Cl)cc2)nc2c1C(Cc1ccccc1)CC2 (stereo not given)

inhibition (Collagenase 3 [1]): inactive
Compound: O=C(CSc1nc2c(c(=O)[nH]1)CCC2)c1ccccc1

inhibition (Collagenase 3 [1]): 2.2%
Compound: O=C(O)c1ccc(CSc2nc3c(c(=O)[nH]2)CCC3)cc1

inhibition (Collagenase 3 [1]): inactive
Compound: O=c1[nH]c(SCc2coc(-c3cccc(Cl)c3)n2)nc2c1CCC2

inhibition (Collagenase 3 [1]): 7.7%
Compound: O=c1[nH]c(SCCc2ccccc2)nc2c1CCC2

inhibition (Collagenase 3 [1]): 45.2%
Compound: Cc1cccc(CSc2nc3c(c(=O)[nH]2)CCC3)c1

inhibition (Collagenase 3 [1]): 46.7%
Compound: CS(=O)(=O)c1ccc(CSc2nc3c(c(=O)[nH]2)CCC3)cc1

inhibition (Collagenase 3 [1]): 10.3%
Compound: C#CCSc1nc2c(c(=O)[nH]1)CCC2

Activity [2]: 100%
inhibition [3]: 31%
inhibition [4]: inactive
Activity [5]: 102%
IC50 (Neutrophil collagenase [6]): > 40 µM
inhibition [7]: 0%
inhibition (Collagenase 3 [1]): 61%
Activity [8]: 96.4%
Activity [9]: 80.6%
IC50 (Interstitial collagenase): > 40 µM
Activity (Collagenase 3 [10]): 35.1%
Activity (Neutrophil collagenase [11]): 93.8%
Activity [12]: 104%
inhibition [13]: 16%
inhibition [14]: 26%
Ki (Collagenase 3 [15]): 1.53 µM
inhibition (Neutrophil collagenase [16]): 8%
Activity [17]: 84.7%
Compound: COC(=O)c1ccc(CSc2nc3c(c(=O)[nH]2)CCC3)cc1

inhibition (Collagenase 3 [1]): 7.2%
Compound: O=c1[nH]c(SCCCc2ccccc2)nc2c1CCC2
